Data taken from ChEMBL document CHEMBL4138298, “Synthesis of Novel Tetrahydroisoquinoline CXCR4 Antagonists with Rigidified Side-Chains” (ACS Med Chem Lett, 2018).

How the values were obtained:
[1] = Metabolic stability in mouse liver microsomes assessed as parent compound remaining; format: ADME, microsome
[2] = target: Cytochrome P450 3A4 (Homo sapiens, UniProt P08684); assay: Inhibition of CYP3A4 (unknown origin) using BFC as substrate; format: ADME
[3] = target: Cytochrome P450 2D6 (Homo sapiens, UniProt P10635); assay: Inhibition of recombinant human CYP2D6 expressed in insect microsomes using AMMC as substrate preincubated for 30 mins followed by NADPH addition measured after 45 mins by fluorescence assay; format: ADME
[4] = Permeability of the compound in pH 7.4 buffer after 4 hrs by PAMPA; format: ADME; conditions: read-out: permeability
Method in brief: (§1)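 Parallel artificial membrane permeability assay (PAMPA) for passive transcellular permeability, run at pH 7.4 and at pH 5.5, with permeability reported in nm/s.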

[5] = target: Muscarinic acetylcholine receptor M3 (Homo sapiens, UniProt P20309); assay: Antagonist activity at mAChR M3 in human CCRF-CEM cells assessed as inhibition of acetylcholine-mediated calcium flux incubated for 25 mins followed by acetylcholine stimulation measured for 90 secs; format: functional, cell-based
[6] = target: C-X-C chemokine receptor type 4 (Homo sapiens, UniProt P61073); assay: Antagonist activity at CXCR4 in human CCRF-CEM cells assessed as inhibition of CXCL12-mediated calcium flux incubated for 25 mins followed by CXCL12 stimulation measured for 90 secs; format: functional, cell-based
[7] = Metabolic stability in rat liver microsomes assessed as parent compound remaining; format: ADME, microsome
[8] = Metabolic stability in human liver microsomes assessed as parent compound remaining; format: ADME, microsome
[9] = Permeability of the compound in pH 5.5 buffer after 4 hrs by PAMPA; format: ADME; conditions: for Papp at 4 h: PAMPA, pH 5.5, read-out: permeability; method in brief: as §1
[10] = target: T1, Cytochrome P450 2C8 (Homo sapiens, UniProt P10632); assay: Inhibition of CYP2C8 (unknown origin); format: ADME
T1 sequence (P10632 whole entry): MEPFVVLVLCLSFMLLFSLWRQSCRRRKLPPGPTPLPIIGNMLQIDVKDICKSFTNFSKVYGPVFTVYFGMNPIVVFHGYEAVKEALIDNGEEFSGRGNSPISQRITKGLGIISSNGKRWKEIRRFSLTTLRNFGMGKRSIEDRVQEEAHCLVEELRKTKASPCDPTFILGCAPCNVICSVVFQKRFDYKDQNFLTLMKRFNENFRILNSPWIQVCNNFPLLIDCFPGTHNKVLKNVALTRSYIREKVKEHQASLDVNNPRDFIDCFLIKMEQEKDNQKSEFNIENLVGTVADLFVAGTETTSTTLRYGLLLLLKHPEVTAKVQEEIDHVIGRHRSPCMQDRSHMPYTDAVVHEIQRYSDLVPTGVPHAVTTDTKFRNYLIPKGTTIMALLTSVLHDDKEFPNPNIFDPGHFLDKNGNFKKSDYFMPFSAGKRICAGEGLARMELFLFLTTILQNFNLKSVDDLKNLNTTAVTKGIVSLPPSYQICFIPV

[11] = target: Cytochrome P450 2C19 (Homo sapiens, UniProt P33261); assay: Inhibition of CYP2C19 (unknown origin); format: ADME
Sequence of Cytochrome P450 2C19 (P33261 whole entry): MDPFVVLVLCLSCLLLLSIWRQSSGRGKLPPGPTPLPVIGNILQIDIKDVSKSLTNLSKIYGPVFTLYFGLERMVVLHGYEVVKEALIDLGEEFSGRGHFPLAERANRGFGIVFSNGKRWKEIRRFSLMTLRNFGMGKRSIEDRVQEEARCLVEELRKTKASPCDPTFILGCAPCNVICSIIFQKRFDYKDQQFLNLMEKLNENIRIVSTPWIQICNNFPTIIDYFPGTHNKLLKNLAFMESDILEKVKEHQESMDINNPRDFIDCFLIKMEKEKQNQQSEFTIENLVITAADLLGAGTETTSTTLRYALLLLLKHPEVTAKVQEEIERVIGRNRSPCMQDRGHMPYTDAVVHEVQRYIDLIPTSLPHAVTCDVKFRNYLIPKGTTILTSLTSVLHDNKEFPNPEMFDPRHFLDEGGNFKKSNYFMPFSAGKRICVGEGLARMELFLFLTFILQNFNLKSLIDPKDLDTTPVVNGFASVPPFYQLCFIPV

Sequence of Cytochrome P450 3A4 (P08684 whole entry): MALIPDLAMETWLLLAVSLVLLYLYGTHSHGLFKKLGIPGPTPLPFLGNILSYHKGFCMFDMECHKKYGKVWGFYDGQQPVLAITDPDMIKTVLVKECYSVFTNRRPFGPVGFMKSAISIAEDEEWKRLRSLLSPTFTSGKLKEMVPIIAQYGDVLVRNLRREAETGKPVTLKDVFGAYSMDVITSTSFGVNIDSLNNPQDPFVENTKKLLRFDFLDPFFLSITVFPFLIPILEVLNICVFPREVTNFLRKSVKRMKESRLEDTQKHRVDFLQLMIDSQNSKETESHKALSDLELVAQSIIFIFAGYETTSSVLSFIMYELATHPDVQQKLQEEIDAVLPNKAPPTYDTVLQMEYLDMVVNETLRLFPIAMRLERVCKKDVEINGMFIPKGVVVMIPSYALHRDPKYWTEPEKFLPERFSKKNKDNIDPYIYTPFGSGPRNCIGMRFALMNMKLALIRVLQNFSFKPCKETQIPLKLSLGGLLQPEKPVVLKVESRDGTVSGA
Sequence of C-X-C chemokine receptor type 4 (P61073 whole entry): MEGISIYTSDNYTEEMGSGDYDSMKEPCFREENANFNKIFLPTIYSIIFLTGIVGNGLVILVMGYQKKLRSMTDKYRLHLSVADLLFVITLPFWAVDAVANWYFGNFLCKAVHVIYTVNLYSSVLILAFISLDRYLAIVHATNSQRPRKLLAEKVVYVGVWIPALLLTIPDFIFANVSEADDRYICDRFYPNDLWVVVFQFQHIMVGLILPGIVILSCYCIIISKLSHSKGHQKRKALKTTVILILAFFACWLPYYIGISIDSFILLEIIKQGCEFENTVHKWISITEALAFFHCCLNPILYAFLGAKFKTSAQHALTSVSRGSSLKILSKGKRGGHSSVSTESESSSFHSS
Sequence of Cytochrome P450 2D6 (P10635 whole entry): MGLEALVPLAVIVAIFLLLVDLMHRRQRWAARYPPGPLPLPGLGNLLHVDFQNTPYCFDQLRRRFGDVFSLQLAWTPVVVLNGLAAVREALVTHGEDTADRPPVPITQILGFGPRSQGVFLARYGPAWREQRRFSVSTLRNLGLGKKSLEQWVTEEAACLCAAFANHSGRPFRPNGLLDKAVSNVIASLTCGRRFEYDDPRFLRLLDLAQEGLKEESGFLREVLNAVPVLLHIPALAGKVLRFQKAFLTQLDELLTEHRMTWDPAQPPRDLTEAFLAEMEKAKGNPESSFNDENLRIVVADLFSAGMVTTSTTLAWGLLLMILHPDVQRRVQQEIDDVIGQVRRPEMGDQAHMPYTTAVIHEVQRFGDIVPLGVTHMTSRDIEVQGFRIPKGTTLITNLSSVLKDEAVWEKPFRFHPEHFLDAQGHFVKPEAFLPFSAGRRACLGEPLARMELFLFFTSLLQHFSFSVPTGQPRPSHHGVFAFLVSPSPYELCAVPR
Sequence of Muscarinic acetylcholine receptor M3 (P20309 whole entry): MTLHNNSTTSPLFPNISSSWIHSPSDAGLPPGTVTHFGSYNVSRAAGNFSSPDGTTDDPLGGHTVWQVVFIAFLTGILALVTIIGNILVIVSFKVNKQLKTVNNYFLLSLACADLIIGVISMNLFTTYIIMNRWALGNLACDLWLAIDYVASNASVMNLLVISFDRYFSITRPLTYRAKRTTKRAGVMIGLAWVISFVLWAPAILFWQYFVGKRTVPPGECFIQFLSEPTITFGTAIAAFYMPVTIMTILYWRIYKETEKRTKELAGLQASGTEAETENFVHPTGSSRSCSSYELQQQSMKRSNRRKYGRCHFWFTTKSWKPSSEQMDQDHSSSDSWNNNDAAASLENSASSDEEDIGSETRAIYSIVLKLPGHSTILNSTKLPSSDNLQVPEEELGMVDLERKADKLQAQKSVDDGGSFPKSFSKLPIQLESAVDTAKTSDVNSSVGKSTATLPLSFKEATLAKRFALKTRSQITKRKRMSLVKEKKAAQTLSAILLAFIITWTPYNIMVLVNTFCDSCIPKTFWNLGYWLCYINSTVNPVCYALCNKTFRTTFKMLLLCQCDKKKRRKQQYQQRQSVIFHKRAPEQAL

SMILES	Stability [1] [%]	IC50 [2] [nM]	IC50 [3] [nM]	Papp at 4 h [4] [×10⁻⁶ cm/s]	IC50 [5] [nM]	IC50 [6] [nM]	Stability [7] [%]	Stability [8] [%]	Papp at 4 h [9] [×10⁻⁶ cm/s]	IC50 [10] [nM]	IC50 [11] [nM]	permeability ([9]; pampa, pH 5.5, 4 h, 4 h) [×10⁻⁶ cm/s]
N[C@H]1CC[C@H](CN(C[C@H]2Cc3ccccc3CN2)[C@H]2CCCc3cccnc32)CC1	44	10000	760	1.2	> 33000	280	51	39				
C/C(=C/CN(C[C@H]1Cc2ccccc2CN1)[C@H]1CCCc2cccnc21)CN	2	> 20000	< 27	1.1	32	8.6	1	100	0.4			
C/C(CN)=C(\F)CN(C[C@H]1Cc2ccccc2CN1)[C@H]1CCCc2cccnc21	2	15000	59	49	770	28	2	100	5			
NCC1=C(CN(C[C@H]2Cc3ccccc3CN2)[C@H]2CCCc3cccnc32)CCCC1	2		180		23000	230	1	65	17			
NC[C@H]1CC[C@H](CN(C[C@H]2Cc3ccccc3CN2)[C@H]2CCCc3cccnc32)CC1	92		12000		10000		86	63		4100	9100	
C/C(=C/CN)CN(C[C@H]1Cc2ccccc2CN1)[C@H]1CCCc2cccnc21	2	> 20000	88	25	1100		2	96	8.3			
C/C(CN(C[C@H]1Cc2ccccc2CN1)[C@H]1CCCc2cccnc21)=C(\F)CN	1	13000	190	55	9600		6	51	28			
NCC1CC1CN(C[C@H]1Cc2ccccc2CN1)[C@H]1CCCc2cccnc21 (single isomer, unassigned; diastereomer 2)	4		270		13000	13						8.8
N[C@H]1CC[C@H](N(C[C@H]2Cc3ccccc3CN2)[C@H]2CCCc3cccnc32)CC1	77	> 20000	2500	3.7	> 33000	34	71	95	0.6			
